Compound activity from PubChem BioAssay.
Sampled rows, rich in hits. Any-hit rate of the full collection: about 1.9%.
CHRM5 antagonist – antagonists of human muscarinic M5 receptor (CHRM5). 0.59% of 360,000 active. CHO-hM5 cells, Fluo-8 calcium fluorescence, ACh EC80. P08912. AID 624040. inhibition, % at 3 µM;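 active means inhibition above a per-plate cutoff, the mean of that plate's test compounds plus 3 SD, cut at about 27% in these data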;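 further: 0% = acetylcholine EC80 with DMSO and 100% = DMSO without agonist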
Target sequence (P08912 whole entry, looked up): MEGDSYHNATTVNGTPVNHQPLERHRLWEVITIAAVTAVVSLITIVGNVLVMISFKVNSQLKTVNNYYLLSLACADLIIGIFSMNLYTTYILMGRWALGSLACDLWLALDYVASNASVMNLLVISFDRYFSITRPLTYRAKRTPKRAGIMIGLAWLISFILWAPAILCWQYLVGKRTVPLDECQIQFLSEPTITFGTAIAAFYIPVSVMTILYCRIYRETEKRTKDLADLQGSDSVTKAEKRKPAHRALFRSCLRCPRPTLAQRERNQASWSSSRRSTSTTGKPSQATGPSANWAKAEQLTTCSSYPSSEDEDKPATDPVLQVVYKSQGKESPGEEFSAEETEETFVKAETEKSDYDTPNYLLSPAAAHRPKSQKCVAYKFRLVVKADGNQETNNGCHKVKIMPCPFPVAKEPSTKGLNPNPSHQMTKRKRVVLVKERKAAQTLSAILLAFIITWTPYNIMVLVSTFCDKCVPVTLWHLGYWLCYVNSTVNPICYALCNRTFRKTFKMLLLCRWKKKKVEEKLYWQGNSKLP
CHRM4 agonist – CHRM4 agonism in calcium assay; activation, % at 3 µM; AID 624127; CHO-K1 hM4/Gqi5, Fluo-8 calcium fluorescence; vehicle 0%, full acetylcholine response 100%; 0.14% of 360,000 active; P08173;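 active means activation above the run mean over all test wells plus 3 SD, cut at about 32% in these data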;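 further: peak over basal fluorescence ratio per well then scaled between controls; 0% = DMSO wells and 100% = acetylcholine at EC100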
M4 antag – antagonists of human muscarinic M4 receptor (CHRM4) | CHO-hM4 cells, ACh EC80, Fluo-8 calcium fluorescence | inhibition, % at 3 µM | 0.73% of 360,000 active | AID 624125;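 active means inhibition above its plate's cutoff, the mean inhibition of sample wells plus 3 SD, cut at about 27% in these data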;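 further: 0% = acetylcholine EC80 with DMSO and 100% = DMSO without agonist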
M5 ag – agonists of human muscarinic M5 receptor (CHRM5); CHO-K1 hM5 cells, Fluo-8 calcium fluorescence; 0% DMSO wells, 100% maximal acetylcholine response; activation, % at 3 µM; P08912; 0.19% of 360,000 active;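 active means activation above the run's mean over test compounds plus 3 SD, cut at about 23% in these data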;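 further: signal is peak over basal fluorescence ratio across the kinetic read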
CHRM4 PAM – CHRM4 positive allosteric modulation | CHO-K1 hM4/Gqi5, Fluo-8 calcium fluorescence, ACh EC20; 0% = ACh EC20, 100% = maximal ACh | 0.4% of 360,000 active | activation, % at 3 µM | P08173;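 active means activation above its plate's cutoff, the mean activation of sample wells plus 3 SD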
M5 PAM – positive allosteric modulators of human muscarinic M5 receptor. P08912. CHO-K1 hM5, Fluo-8 calcium, ACh EC20 PAM; 0% = ACh EC20, 100% = ACh EC100. activation, % at 3 µM. 0.3% of 360,000 active. AID 624038;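 active means activation above the run cutoff, the mean activation of all test compounds plus 3 SD, cut at about 18% in these data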
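system = human M5 receptor in CHO-K1 cells | compound = one concentration, 3 µM final (nominal) | schedule = Post-acetylcholine fluorescence recording 140 s | signal = Fluo-8 calcium dye fluorescence, kinetic read | benchmarks = low control EC20 acetylcholine (0%), high control EC100 acetylcholine (100%) | repeats = singlicate, one well per test compound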
An asterisk follows results filed as active.

What do the screens show for `Cc1ccc2c(c1)sc[n+]2Cc1ccccc1`?
CHRM5 antagonist: 10; CHRM4 agonist: -1; M4 antag: 21; M5 ag: 19; CHRM4 PAM: -2; M5 PAM: 21*

Results for CCOC(=O)c1sc(NC(=O)CN2C(=O)NC3(CCCCCCC3)C2=O)c(C(=O)OCC)c1C ?
CHRM5 antagonist: -2; CHRM4 agonist: 0; M4 antag: 27*; M5 ag: 0; CHRM4 PAM: 11; M5 PAM: 2

How did O=C(O)CCCC(=O)OCc1c(-c2ccccc2)ncc2ccccc12 do in these assays?
CHRM5 antagonist: 9; CHRM4 agonist: -1; M4 antag: 9; M5 ag: -2; CHRM4 PAM: 0; M5 PAM: -1

How did Cn1c(=O)cc(OCCCC(=O)Nc2cccnc2)c2ccccc21 do in these assays?
CHRM5 antagonist: 3; CHRM4 agonist: 2; M4 antag: 37*; M5 ag: -2; CHRM4 PAM: 21; M5 PAM: 13

What do the screens show for `CCSC1=C(C#N)C(c2ccccc2Cl)C(C(=O)c2cccs2)C(O)(C(F)(F)F)N1` (stereo not drawn)?
CHRM5 antagonist: 6; CHRM4 agonist: 2; M4 antag: 8; M5 ag: -2; CHRM4 PAM: 1; M5 PAM: 9

What do the screens show for `Cn1nc(C(=O)Nc2ccc3c(c2)OCCO3)cc1C(=O)O`?
CHRM5 antagonist: 1; CHRM4 agonist: 0; M4 antag: -4; M5 ag: -1; CHRM4 PAM: -6; M5 PAM: -2

How did CC(C)CCNC(=O)CCn1c(=S)oc2ccccc21 do in these assays?
CHRM5 antagonist: 8; CHRM4 agonist: 0; M4 antag: 2; M5 ag: -3; CHRM4 PAM: 5; M5 PAM: -3

How did Cc1cc(=O)oc2cc(OC(C)C(=O)NC3(C#N)CCCCC3)ccc12 (stereo not drawn) do in these assays?
CHRM5 antagonist: -3; CHRM4 agonist: 1; M4 antag: -7; M5 ag: 0; CHRM4 PAM: 4; M5 PAM: -2

How did Cc1ccc(OC(C)C(=O)N(Cc2cccs2)C2CCS(=O)(=O)C2)cc1C (stereo not drawn) do in these assays?
CHRM5 antagonist: 4; CHRM4 agonist: 3; M4 antag: 1; M5 ag: 1; CHRM4 PAM: 0; M5 PAM: 6

How did COc1cc([N+](=O)[O-])cc(/C=C2/SC(=S)N(Cc3ccccc3)C2=O)c1O do in these assays?
CHRM5 antagonist: 11; CHRM4 agonist: 32*; M4 antag: 23; M5 ag: 9; CHRM4 PAM: -20; M5 PAM: -5

How did Cc1c(C(=O)N2CCOCC2)c(S(=O)(=O)Nc2ccc(C(C)C)cc2)c(C)n1C do in these assays?
CHRM5 antagonist: 10; CHRM4 agonist: 0; M4 antag: 8; M5 ag: -5; CHRM4 PAM: 2; M5 PAM: 0

How did O=C(C1CCCCC1)N1CCC2CC1c1cc(N3CCCCC3)ccc12 (stereo not drawn) do in these assays?
CHRM5 antagonist: 11; CHRM4 agonist: 3; M4 antag: 37*; M5 ag: -2; CHRM4 PAM: -13; M5 PAM: -7

What do the screens show for `N#C/C(=C/c1ccc(N2CCOCC2)o1)C(=O)Nc1ccccc1`?
CHRM5 antagonist: 27*; CHRM4 agonist: 54*; M4 antag: 13; M5 ag: 43*; CHRM4 PAM: -16; M5 PAM: -21

Results for CCOc1ccc(S(=O)(=O)N2CCC(C(=O)N3CCCCCC3)CC2)cc1C ?
CHRM5 antagonist: -15; CHRM4 agonist: 4; M4 antag: -8; M5 ag: 15; CHRM4 PAM: 3; M5 PAM: 50*

What do the screens show for `OCCN1CCN(CCCN2c3ccccc3Sc3ccc(Cl)cc32)CC1`?
CHRM5 antagonist: 34*; CHRM4 agonist: 2; M4 antag: 98*; M5 ag: -1; CHRM4 PAM: -17; M5 PAM: -19

How did c1ccc(CCn2cnc3ccccc32)cc1 do in these assays?
CHRM5 antagonist: -4; CHRM4 agonist: 1; M4 antag: -9; M5 ag: -5; CHRM4 PAM: 13; M5 PAM: 3

How did CCn1nnnc1SCC(=O)NCc1cccs1 do in these assays?
CHRM5 antagonist: -3; CHRM4 agonist: 0; M4 antag: 3; M5 ag: -5; CHRM4 PAM: 0; M5 PAM: 18*

How did CCCN=Cc1ccc(O)cc1 do in these assays?
CHRM5 antagonist: 20; CHRM4 agonist: 19; M4 antag: 8; M5 ag: 2; CHRM4 PAM: -10; M5 PAM: -14

What do the screens show for `NCCCn1c(C(=O)c2cc(Cl)c(N)c(Cl)c2)c2ccc(C(F)(F)F)cc2[n+]1[O-]`?
CHRM5 antagonist: -7; CHRM4 agonist: 7; M4 antag: -8; M5 ag: 7; CHRM4 PAM: 7; M5 PAM: 19*

How did Oc1c(Cl)cc(Cl)cc1CNc1ccccn1 do in these assays?
CHRM5 antagonist: 13; CHRM4 agonist: 1; M4 antag: 4; M5 ag: -13; CHRM4 PAM: -5; M5 PAM: -14

How did Cc1nccc(-c2sc(-c3cccs3)nc2C)n1 do in these assays?
CHRM5 antagonist: -4; CHRM4 agonist: 4; M4 antag: 21; M5 ag: 0; CHRM4 PAM: 69*; M5 PAM: 10

What do the screens show for `N#Cc1cnn(-c2ccc(F)cc2)c1N`?
CHRM5 antagonist: -16; CHRM4 agonist: 0; M4 antag: 2; M5 ag: 6; CHRM4 PAM: 3; M5 PAM: 19*

How did O=C(COC(=O)/C=C/c1ccc(Cl)cc1)Nc1ccc2c(c1)OCCO2 do in these assays?
CHRM5 antagonist: -4; CHRM4 agonist: 3; M4 antag: -14; M5 ag: 0; CHRM4 PAM: 34*; M5 PAM: 16

How did CCSc1ccc(-c2nn(-c3ccccc3)cc2/C=C(/C#N)C(=O)NC)cc1 do in these assays?
CHRM5 antagonist: -6; CHRM4 agonist: 1; M4 antag: 8; M5 ag: -1; CHRM4 PAM: -4; M5 PAM: -3
